Measurements gathered from unrelated publications.
Lines come from different studies, so protocols differ.
Target: Mitogen-activated protein kinase 8 (MAPK8, Homo sapiens, UniProt P45983)

O=C1Nc2ccc(Cl)cc2C1=Cc1cc(Cl)c(O)c(Cl)c1
remaining signal (cell-free assay; 0.5 µM): 82.8%

Cc1ccc(C(=O)Nc2ccc(CN3CCN(C)CC3)c(C(F)(F)F)c2)cc1C#Cc1cnc2cccnn12
remaining activity (enzyme activity; inhibitor; 23.5 nM): 82%

N#CCCc1ccc2c(c1)-c1[nH]c3ccc([N+](=O)[O-])cc3c1CC(=O)N2
remaining signal (cell-free assay; 0.5 µM): 93.1%

CC(C)(C)C(=O)c1sc(NC2CCCCC2)nc1N
remaining activity (enzyme activity; inhibitor; 10 µM): 98%

COc1cc2c(N3CCN(C(=O)Nc4ccc(OC(C)C)cc4)CC3)ncnc2cc1OCCCN1CCCCC1
remaining signal (cell-free assay; 0.5 µM): 105%

O=C(Nc1ccc(Oc2ccc(F)cc2)cc1)N1CCc2ncccc2[C@H]1c1ccc(F)cc1
remaining binding (cell-free assay; competition with immobilised ligand; 1 µM): 91%

COc1cc(Nc2cnc(C#N)c(O[C@H](C)CN(C)C)n2)ncc1-c1cnn(C)c1
remaining activity (enzyme activity; inhibitor; radiometric; 10 µM): 93%

NS(=O)(=O)c1cc(NC(=O)C2(c3ccccc3Cl)CC2)ccc1Oc1cccc(Cl)c1
remaining binding (cell-free assay; competition with immobilised ligand; 1 µM): 100%

Cn1c2c(c3ccc(Cl)c(Cl)c31)C(C#N)C1(CCCC1)NC2=O (centres unmarked)
ΔTm (thermal stability; DSF; 10 µM): 0.6 °C

COc1cc(-c2cc(-c3ccc(N4CCNCC4)cc3)cnc2C)cc(OC)c1OC
inhibition (enzyme activity; inhibitor; 0.1 µM): 0%

Oc1cccc(-c2nc(N3CCOCC3)c3oc4ncccc4c3n2)c1
remaining activity (enzyme activity; inhibitor; 10 µM): 102%

CCC1(CC)NC(=O)c2c(c3ccc(Cl)c(Cl)c3n2C)C1C#N (centres unmarked)
ΔTm (thermal stability; DSF; 10 µM): 0.3 °C

Cc1cc(NC(=O)c2cccc3cc(-c4cccc5[nH]nc(N)c45)ccc23)ccc1F
activity vs control (enzyme activity; inhibitor; 0.1 µM): 103%

COc1ccc2c(c1)O[C@H](c1ccc(OC)c(OC)c1)C[C@@H]2NC(=O)C1(c2ccc3c(c2)OC(F)(F)O3)CC1
remaining binding (cell-free assay; competition with immobilised ligand; 1 µM): 96%

CN(C)C1CCN(CC#Cc2nn(C3CCCC3)c3nc(NCc4ccccc4)ncc23)C1 (centres unmarked)
inhibition (enzyme activity; inhibitor; FRET; 0.1 µM): 1%

CN([C@@H]1CCc2c(CC(=O)O)c3ccccc3n2C1)S(=O)(=O)c1ccc(F)cc1
remaining binding (cell-free assay; competition with immobilised ligand; 1 µM): 77%

O=C(Nc1cnn(-c2csc(C(=O)NC3COC3)c2)c1)Nc1c(F)cccc1Cl
remaining activity (enzyme activity; inhibitor; 5 µM): 49.1%

FC(F)(F)Oc1cccc(-c2cnc3ccc(-c4ccncc4)nn23)c1
activity vs control (enzyme activity; inhibitor; radiometric; 5 µM): 90%

O=C(Nc1cnn(-c2csc(C(=O)NC3COC3)c2)c1)Nc1ccccc1Cl
remaining activity (enzyme activity; inhibitor; 5 µM): 57.6%

CC(C)(O)c1cncc(-c2nc3ccc(F)cc3n2C2CC2)c1
remaining binding (cell-free assay; competition with immobilised ligand; 1 µM): 100%

Cc1ccc(NC(=O)c2ccc(C)c(C(F)(F)F)c2)cc1C#Cc1nn(C2CCC(O)CC2)c2ncnc(N)c12 (centres unmarked)
remaining signal (cell-free assay; 10 µM): 35%

Nc1nc(NC2CCCCC2)sc1C(=O)c1ccccc1
remaining activity (enzyme activity; inhibitor; 10 µM): 60%

CC(C)(C)c1nc2c(s1)c1nc(N)ncc1c1ccc(NS(=O)(=O)c3c(F)cccc3F)c(F)c12
remaining activity (enzyme activity; inhibitor; radiometric; 1 µM): 75%

Cn1c(=O)n(-c2ccc(C(C)(C)C#N)cc2)c2c3cc(-c4cnc5ccccc5c4)ccc3ncc21
remaining activity (enzyme activity; inhibitor; 10 µM): 105%

CCCOc1ccc([C@@H]2[C@@H](C(=O)O)[C@H](c3ccc4c(c3)OCO4)CN2CC(=O)Nc2c(CC)cccc2CC)cc1
remaining binding (cell-free assay; competition with immobilised ligand; 1 µM): 87%

Cn1c2c(c3ccc(Cl)c(Cl)c31)C(C#N)C1(CCOCC1)NC2=O (centres unmarked)
ΔTm (thermal stability; DSF; 10 µM): -0.1 °C

CCS(=O)(=O)c1cc2cc(C[C@](O)(CC(C)(C)c3ccc(F)cc3C(N)=O)C(F)(F)F)[nH]c2cn1
remaining binding (cell-free assay; competition with immobilised ligand; 1 µM): 100%

N#Cc1c(NC(=O)c2cccc3ccccc23)sc2c1CCCC2
remaining signal (cell-free assay; 0.5 µM): 87.3%

CNCc1ccc(-c2cc(-c3nc(-c4ccc(S(=O)(=O)C(C)C)cc4)cnc3N)on2)cc1
inhibition (enzyme activity; inhibitor; 0.4 µM): 6%

CC1(C)NC(=O)c2[nH]c3c(Cl)c(Cl)ccc3c2C1C#N (centres unmarked)
ΔTm (thermal stability; DSF; 10 µM): 0.8 °C

COc1cc(/C=C/C(=O)CC(=O)/C=C/c2ccc(O)c(OC)c2)ccc1O
activity vs control (enzyme activity; inhibitor; 1 µM): 99%

COc1cc2ncnc(Nc3ccc(Oc4ccccc4)c(C)c3C)c2cc1OC
inhibition (enzyme activity; inhibitor; 1 µM): 2%

CC/C(=N\NC(=O)NCc1cccc(O)c1)c1ccc(O)c(C)c1O
inhibition (enzyme activity; inhibitor; 0.1 µM): -2.4%

Cn1c2c(c3ccc(Cl)c(Cl)c31)C(C#N)C1(CCNCC1)NC2=O (racemic)
ΔTm (thermal stability; DSF; 10 µM): 0.2 °C

Cc1cc(NC(=O)c2cccc(S(F)(F)(F)(F)F)c2)cc(-n2ccn3nc(-c4cccnc4)cc23)c1
remaining binding (cell-free assay; competition with immobilised ligand; 1 µM): 55.9%
